Experimental data as given in ChEMBL document CHEMBL1157227, “Cytotoxic pregnane steroids from the formosan soft coral Stereonephthya crystalliana” (J Nat Prod, 2006).
Values after ≈ are worked out from the molar mass of the structure shown.

Assays:
HT-29 = experiment: Cytotoxicity against human HT29 cells; assay type: functional; details: read-out: ED50 (the source's name)
Outline: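 HT-29 human colon adenocarcinoma cells from ATCC; in vitro cytotoxicity by a previously described procedure; result given as ED50 in µg/mL, with ED50 ≤ 4.0 µg/mL taken as significant for pure compounds.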

P388 = experiment: Cytotoxicity against mouse P388 cells; assay type: functional, cell-based
Outline: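 P-388 mouse lymphocytic leukemia cells provided by an academic lab; in vitro cytotoxicity by a previously described procedure; result given as ED50 in µg/mL, with ED50 ≤ 4.0 µg/mL taken as significant for pure compounds.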

SMILES	EC50 (HT-29) [µg/mL]	IC50 (P388) [µg/mL]
C=CC1CCC2C3CCC4CC(OC5OC(C)C(O)C(OC(C)=O)C5O)CCC4(C)C3CCC12C (stereo not drawn)	6.2 (≈ 12.6 µM)	13.3 (≈ 27.1 µM)
C=C[C@H]1CC[C@H]2[C@@H]3CC[C@H]4C[C@@H](O)CC[C@]4(CO)[C@H]3CC[C@]12C [STEREONSTEROID A]	7.5 (≈ 23.5 µM)	3.5 (≈ 11 µM)
C=C[C@H]1CC[C@H]2[C@@H]3CC[C@H]4C[C@@H](OC(C)=O)CC[C@]4(C=O)[C@H]3CC[C@]12C [STEREONSTEROID B]	1.7 (≈ 4.74 µM)	1.6 (≈ 4.46 µM)
C=C[C@H]1CC[C@H]2[C@@H]3CC[C@H]4C[C@@H](O[C@@H]5O[C@@H](C)[C@@H](OC(C)=O)[C@@H](O)[C@@H]5O)CC[C@]4(CO)[C@H]3CC[C@]12C [STEREONSTEROID C]	2.7 (≈ 5.33 µM)	3.1 (≈ 6.12 µM)
C=C[C@H]1CC[C@H]2[C@@H]3CC[C@H]4C[C@@H](O[C@@H]5O[C@@H](C)[C@@H](OC(C)=O)[C@@H](O)[C@@H]5O)CC[C@]4(COC(C)=O)[C@H]3CC[C@]12C [STEREONSTEROID D]	5.2 (≈ 9.48 µM)	4.9 (≈ 8.93 µM)
C=C[C@H]1CC[C@H]2[C@@H]3CC[C@H]4C[C@@H](O[C@@H]5O[C@@H](C)[C@@H](OC(C)=O)[C@@H](O)[C@@H]5O)CC[C@]4(C=O)[C@H]3CC[C@]12C [STEREONSTEROID E]	9.3 (≈ 18.4 µM)	3.8 (≈ 7.53 µM)
C=C[C@H]1CC[C@H]2[C@@H]3CC[C@H]4C[C@@H](O[C@@H]5O[C@@H](C)[C@@H](OC(C)=O)[C@@H](O)[C@@H]5O)CC[C@]4(C)[C@H]3CC[C@]12C [STEREONSTEROID F]	10.8 (≈ 22 µM)	9.4 (≈ 19.2 µM)
C=C[C@H]1CC[C@H]2[C@@H]3CC=C4C[C@@H](O[C@@H]5O[C@@H](C)[C@@H](O)[C@@H](OC(C)=O)[C@@H]5O)CC[C@]4(C)[C@H]3CC[C@]12C [STEREONSTEROID H]	5.3 (≈ 10.8 µM)	5.4 (≈ 11.1 µM)
C=C[C@H]1CC[C@H]2[C@@H]3CC[C@H]4C[C@@H](O[C@@H]5OC[C@@H](O)[C@H](O)[C@H]5O)CC[C@]4(C)[C@H]3CC[C@]12C [STEREONSTEROID I]	7.7 (≈ 17.7 µM)	5.9 (≈ 13.6 µM)
